Active and inactive are the calls of the source. No cut-off for these calls is given here.
How the values were obtained:
4T1 = assay: Antitumor activity against mouse Fluc-labeled 4T1 cells implanted in Balb/c mouse assessed as tumor growth inhibition at 90 mg/kg, po administered daily via gavage for 18 days by bioluminescence assay relative to control; assay type: functional; conditions: 4T1, po, 432 h, read-out: TGI
In short: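 Fluc-labelled 4T1 cells (lentiviral transduction) were implanted orthotopically into the mammary fat pads of female BALB/c mice aged 6–8 weeks. Treatment started once tumours averaged 100 mm3, given daily by oral gavage. Tumour burden was followed by bioluminescence imaging of Fluc reporter expression.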

MDA-MB-231 [1] = assay: Induction of apoptosis in human MDA-MB-231 cells assessed as early apoptotic cells at 5 uM after 48 hrs by annexin V-FITC/propidium iodide staining based flow cytometry (reference value: 0.4%); assay type: functional
MDA-MB-231 [2] = assay: Induction of apoptosis in human MDA-MB-231 cells assessed as live cells at 10 uM after 48 hrs by annexin V-FITC/propidium iodide staining based flow cytometry (reference value: 98.1%); assay type: functional
Histone deacetylase 1 [3] = molecular target: T1, Histone deacetylase 1 (Homo sapiens, UniProt Q13547); assay: Inhibition of HDAC1 in human MDA-MB-231 cells assessed as increase in p53 phosphorylation at Ser15 residue at 1 to 5 uM after 48 hrs by Western blot method; assay type: cell-based
T1 sequence (Q13547 whole entry): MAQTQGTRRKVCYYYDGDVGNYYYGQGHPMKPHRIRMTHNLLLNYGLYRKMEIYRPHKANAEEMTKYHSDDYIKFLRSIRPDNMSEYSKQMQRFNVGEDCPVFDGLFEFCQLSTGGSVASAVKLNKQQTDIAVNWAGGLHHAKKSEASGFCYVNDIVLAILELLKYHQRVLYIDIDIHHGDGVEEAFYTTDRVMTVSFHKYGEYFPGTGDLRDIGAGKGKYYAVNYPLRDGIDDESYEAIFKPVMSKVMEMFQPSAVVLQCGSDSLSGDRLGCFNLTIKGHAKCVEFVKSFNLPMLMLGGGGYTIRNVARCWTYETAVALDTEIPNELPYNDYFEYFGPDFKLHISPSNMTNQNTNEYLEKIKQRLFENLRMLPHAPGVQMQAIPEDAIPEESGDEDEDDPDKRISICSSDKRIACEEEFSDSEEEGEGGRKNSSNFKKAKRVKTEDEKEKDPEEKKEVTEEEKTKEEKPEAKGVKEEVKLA

Histone deacetylase 1 [4] = molecular target: T1, Histone deacetylase 1; assay: Inhibition of HDAC1 in human Hep3B cells assessed as increase in acetylated-histone H3 level at 1 to 5 uM after 48 hrs by Western blot method; assay type: cell-based
Aurora-C/INCENP = Aurora-C/INCENP (Homo sapiens, UniProt Q9NQS7+Q9UQB9); assay: Inhibition of recombinant human N-terminal His6-tagged Aurora-C (35-end residues)/N-terminal GST-tagged INCENP (821-end residues) expressed in baculovirus infected sf21 cells using AKRRRLSSLRA substrate in presence of [gamma33P]ATP after 10 mins by scintillation counting method
Aurora-C/INCENP, sequence (Q9UQB9 whole entry): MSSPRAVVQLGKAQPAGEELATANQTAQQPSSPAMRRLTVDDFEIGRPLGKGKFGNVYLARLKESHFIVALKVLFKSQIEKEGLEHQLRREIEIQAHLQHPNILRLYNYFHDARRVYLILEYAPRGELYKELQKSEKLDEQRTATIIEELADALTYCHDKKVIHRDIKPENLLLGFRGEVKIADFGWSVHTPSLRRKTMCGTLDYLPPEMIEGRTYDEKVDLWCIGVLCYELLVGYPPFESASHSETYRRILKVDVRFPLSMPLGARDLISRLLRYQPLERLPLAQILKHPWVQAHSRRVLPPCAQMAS
Aurora-C/INCENP, sequence (Q9NQS7 whole entry): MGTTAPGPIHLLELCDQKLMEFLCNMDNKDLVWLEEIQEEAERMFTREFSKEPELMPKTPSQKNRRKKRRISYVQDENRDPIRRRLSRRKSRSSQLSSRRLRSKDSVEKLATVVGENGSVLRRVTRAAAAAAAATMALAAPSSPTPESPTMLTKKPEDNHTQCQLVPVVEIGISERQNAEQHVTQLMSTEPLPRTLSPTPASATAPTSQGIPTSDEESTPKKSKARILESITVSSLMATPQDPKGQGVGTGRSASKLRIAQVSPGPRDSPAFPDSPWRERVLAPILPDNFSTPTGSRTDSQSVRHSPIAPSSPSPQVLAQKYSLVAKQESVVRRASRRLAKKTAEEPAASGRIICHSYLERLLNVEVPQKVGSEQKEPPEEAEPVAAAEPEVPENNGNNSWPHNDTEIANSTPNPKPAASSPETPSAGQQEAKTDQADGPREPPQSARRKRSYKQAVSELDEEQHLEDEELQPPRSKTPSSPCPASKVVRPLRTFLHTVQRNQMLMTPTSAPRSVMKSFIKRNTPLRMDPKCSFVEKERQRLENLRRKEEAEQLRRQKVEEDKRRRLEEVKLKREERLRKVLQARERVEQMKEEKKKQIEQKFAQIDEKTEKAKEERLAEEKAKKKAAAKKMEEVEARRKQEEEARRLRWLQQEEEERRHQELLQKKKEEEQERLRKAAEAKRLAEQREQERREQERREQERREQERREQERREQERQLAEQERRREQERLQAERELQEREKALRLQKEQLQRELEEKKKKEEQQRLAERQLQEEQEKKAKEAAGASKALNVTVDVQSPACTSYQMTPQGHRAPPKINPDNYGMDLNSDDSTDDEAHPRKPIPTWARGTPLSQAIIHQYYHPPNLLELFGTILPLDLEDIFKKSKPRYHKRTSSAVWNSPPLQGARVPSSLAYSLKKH

Hep 3B2 [5] = assay: Induction of apoptosis in human Hep3B cells assessed as necrotic cells at 5 uM after 48 hrs by annexin V-FITC/propidium iodide staining based flow cytometry (reference value: 4.97%); assay type: functional
Hep 3B2 [6] = assay: Induction of apoptosis in human Hep3B cells assessed as early apoptotic cells at 1 uM after 48 hrs by annexin V-FITC/propidium iodide staining based flow cytometry (reference value: 1.91%); assay type: functional
T47D [7] = assay: Cell cycle arrest in human T47D cells assessed as accumulation at G2 phase at 2.5 to 10 uM after 24 hrs by propidium iodide staining based flow cytometry; assay type: functional
In short: (§1)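 Cells were exposed for 24 h to a range of concentrations (625 nM, 2.5 and 10 µM), with DMSO vehicle as control. They were then stained with propidium iodide and analysed by flow cytometry to obtain the percentages of cells in G0/G1, S and G2 phases.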

T47D [8] = assay: Induction of apoptosis in human T47D cells assessed as necrotic cells at 5 uM after 48 hrs by annexin V-FITC/propidium iodide staining based flow cytometry (reference value: 0.8%); assay type: functional
[9] = Clearance in Sprague-Dawley rat at 20 mg/kg, iv administered as single dose by HPLC analysis; assay type: ADME, organism-based; conditions: in vivo
Mus musculus = assay: Toxicity in Balb/c mouse assessed as overt signs of toxicity at 45 to 130 mg/kg, ip for 16 consecutive days; assay type: organism-based; conditions: in vivo
T47D [10] = assay: Induction of apoptosis in human T47D cells assessed as late apoptotic cells at 1 uM after 48 hrs by annexin V-FITC/propidium iodide staining based flow cytometry (reference value: 6.16%); assay type: functional
Hep 3B2 [11] = assay: Downregulation of Cyclin-D1 protein expression in human Hep3B cells after 48 hrs by Western blot method; assay type: functional, cell-based
In short: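 Treated cells were lysed and CDK4 and cyclin D1 protein levels were assessed by Western blot.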

[12] = MRT (0 to infinity) in Sprague-Dawley rat at 20 mg/kg, ip administered as single dose by HPLC analysis; assay type: ADME, organism-based; conditions: in vivo
NCI-H460 [13] = assay: Induction of apoptosis in human NCI-H460 cells assessed as late apoptotic cells at 10 uM after 48 hrs by annexin V-FITC/propidium iodide staining based flow cytometry (reference value: 1.29%); assay type: functional
[14] = Aqueous solubility in water at 1 mg using acid formulation sonicated for 24 hrs and incubated under unstirred condition for 24 hrs by HPLC method; assay type: physicochemical
[15] = AUC (0 to infinity) in Sprague-Dawley rat at 20 mg/kg, iv administered as single dose by HPLC analysis; assay type: ADME, organism-based; parameters: dose 20 mg/kg, route intravenous, time infinity; conditions: in vivo
Hep 3B2 [16] = assay: Downregulation of CDK4 protein expression in human Hep3B cells after 48 hrs by Western blot method; assay type: functional, cell-based
NCI-H460 [17] = assay: Induction of apoptosis in human NCI-H460 cells assessed as live cells at 1 uM after 48 hrs by annexin V-FITC/propidium iodide staining based flow cytometry (reference value: 97.3%); assay type: functional
T47D [18] = assay: Induction of apoptosis in human T47D cells assessed as early apoptotic cells at 10 uM after 48 hrs by annexin V-FITC/propidium iodide staining based flow cytometry (reference value: 7.7%); assay type: functional
[19] = molecular target: Cyclin-dependent kinase 5/CDK5 activator 1 (Homo sapiens) (UniProt Q00535+Q15078); assay: Inhibition of recombinant human full length N-terminal 6His-tagged CDK5/N-terminal GST-tagged p35 co-expressed in baculovirus infected sf21 cells at 1 uM using histone H1 substrate in presence of [gamma33P]ATP after 10 mins by scintillation counting method relative to control
Cyclin-dependent kinase 5/CDK5 activator 1 (Homo sapiens), sequence (Q00535 whole entry): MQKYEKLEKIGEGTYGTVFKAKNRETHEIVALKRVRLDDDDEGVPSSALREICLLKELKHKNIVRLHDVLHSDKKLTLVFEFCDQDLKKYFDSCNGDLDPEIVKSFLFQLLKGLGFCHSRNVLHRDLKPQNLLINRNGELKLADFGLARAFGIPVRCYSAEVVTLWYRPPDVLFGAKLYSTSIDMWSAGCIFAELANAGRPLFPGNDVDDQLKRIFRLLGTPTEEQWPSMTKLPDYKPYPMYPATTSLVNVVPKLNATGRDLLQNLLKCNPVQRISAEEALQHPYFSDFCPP
Cyclin-dependent kinase 5/CDK5 activator 1 (Homo sapiens), sequence (Q15078 99-307 partner limits assumed): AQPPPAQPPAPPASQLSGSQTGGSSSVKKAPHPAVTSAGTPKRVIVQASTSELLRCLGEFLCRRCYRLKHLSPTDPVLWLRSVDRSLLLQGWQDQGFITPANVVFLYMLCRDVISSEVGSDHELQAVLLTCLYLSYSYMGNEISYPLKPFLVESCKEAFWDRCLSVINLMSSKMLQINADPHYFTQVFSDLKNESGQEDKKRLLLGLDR

[20] = MRT (0 to infinity) in Sprague-Dawley rat at 20 mg/kg, iv administered as single dose by HPLC analysis; assay type: ADME, organism-based; conditions: in vivo
A549 = assay: Induction of apoptosis in human A549 cells assessed as live cells at 10 uM after 48 hrs by annexin V-FITC/propidium iodide staining based flow cytometry (reference value: 92.7%); assay type: functional
MDA-MB-231 [21] = assay: Induction of apoptosis in human MDA-MB-231 cells assessed as early apoptotic cells at 1 uM after 48 hrs by annexin V-FITC/propidium iodide staining based flow cytometry (reference value: 0.4%); assay type: functional
T47D [22] = assay: Induction of apoptosis in human T47D cells after 48 hrs by Hoechst 33342 staining based assay; assay type: functional, cell-based
In short: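 T47D cultures were incubated with test agent for 48h, then stained with Hoechst 33342. Apoptotic bodies were examined by imaging and compared with untreated cells.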

T47D [23] = assay: Induction of apoptosis in human T47D cells assessed as live cells at 10 uM after 48 hrs by annexin V-FITC/propidium iodide staining based flow cytometry (reference value: 85.3%); assay type: functional
NCI-H460 [24] = assay: Induction of apoptosis in human NCI-H460 cells assessed as late apoptotic cells at 5 uM after 48 hrs by annexin V-FITC/propidium iodide staining based flow cytometry (reference value: 1.29%); assay type: functional
Rattus norvegicus = assay: Apparent volume of distribution at steady state in Sprague-Dawley rat at 20 mg/kg, po administered as single dose by HPLC analysis; assay type: ADME, organism-based; conditions: in vivo
[25] = molecular target: CDK6/cyclin D3 (Homo sapiens) (UniProt P30281+Q00534); assay: Inhibition of recombinant human full length N-terminal 6His-tagged CDK6/N-terminal GST-tagged Cyclin-D3 co-expressed in sf21 cells at 1 uM using histone H1 substrate in presence of [gamma33P]ATP after 10 mins by scintillation counting method relative to control
NCI-H460 [26] = assay: Cell cycle arrest in human NCI-H460 cells assessed as decrease in S-phase at 625 nM after 24 hrs by propidium iodide staining based flow cytometry; assay type: functional; in short: as §1

inhibition (Histone deacetylase 1 [3]): Active | inhibition (Histone deacetylase 1 [4]): Active | IC50 (Aurora-C/INCENP): 22 nM | clearance [9]: 69 mL/min/kg | MRT inf [12]: 13.8 h | solubility [14]: Insoluble | AUC(0-inf) [15]: 6160 ng·h/mL | inhibition [19]: 72% | MRT inf [20]: 14.1 h | Vdss(app) (Rattus norvegicus): 431.52 L/kg | inhibition [25]: 70%
Structure (SMILES): CN(C)C(=O)c1cc2cnc(Nc3ccc(NC(=O)CCCCCCC(=O)NO)cc3)nc2n1C1CCCC1
inhibition in vivo at 90 mg/kg (4T1): 70.3% | Activity (MDA-MB-231 [1]): 2.57% | Activity (MDA-MB-231 [2]): 87.1% | Activity (Hep 3B2 [5]): 2.08% | Activity (Hep 3B2 [6]): 3.82% | Activity (T47D [7]): Active | Activity (T47D [8]): 0.82% | Activity (Mus musculus): Non-Toxic | Activity (T47D [10]): 6.48% | Activity (Hep 3B2 [11]): Dose-dependent effect | Activity (NCI-H460 [13]): 10.9% | Activity (Hep 3B2 [16]): Dose-dependent effect | Activity (NCI-H460 [17]): 97% | Activity (T47D [18]): 37.1% | Activity (A549): 59.8% | Activity (MDA-MB-231 [21]): 0.78% | Activity (T47D [22]): Active | Activity (T47D [23]): 43.2% | Activity (NCI-H460 [24]): 5.38% | Activity (NCI-H460 [26]): Active
